Data set [1] in a line: Drug metabolism in bile duct-cannulated Sprague-Dawley rat urine assessed as DPH-124921metabolite level at 30 mg/kg, po after 12 hrs by LC-MS/MS analysis. Further details: dose 30 mg/kg, route oral. The class given is ADME, organism-based. Conditions: in vivo. The procedure, abridged: (§1)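 Male bile-duct-cannulated Sprague-Dawley rats (n=3), fasted overnight, received 30 mg/kg by gavage in 0.5% methylcellulose. Urine and bile were collected 0-12 h and pooled by equal percentage weight across animals, then centrifuged. Supernatants were profiled by LC/MS/MS. Bile was also treated with β-glucuronidase in pH 4.8 acetate buffer, 37°C, 16 h.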

Data set [2] is described as follows: Drug metabolism in bile duct-cannulated Sprague-Dawley rat urine assessed as BMS-572273 metabolite level at 30 mg/kg, po after 12 hrs by LC-MS/MS analysis. In kind it is ADME, organism-based. Further details: dose 30 mg/kg, route oral. The settings on record: in vivo. The procedure, abridged:
as §1

Data set [3] can be described thus: Drug metabolism in bile duct-cannulated Sprague-Dawley rat bile assessed as DPH-123554 metabolite level at 30 mg/kg, po after 12 hrs by LC-MS/MS analysis. The class given is ADME, organism-based. Further details: dose 30 mg/kg, route oral. The settings on record: in vivo. The procedure, abridged: as §1
The nature of data set [4]: Drug metabolism in beagle dog hepatocytes assessed as 7-hydroxycoumarin formation at 25 uM after 3 hrs by HPLC analysis. The class given is ADME, cell-based, Canis lupus familiaris, Hepatocyte.
Data set [5] in a line: Terminal half life in Sprague-Dawley rat at 5 mg/kg, po. Set-up: dose 5 mg/kg, route oral. The settings on record: in vivo, read-out: beta t1/2 (converted). The class given is ADME, organism-based. The procedure, abridged:
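Male Sprague-Dawley rats (n=3 per route, 0.34–0.35 kg) with jugular cannulas, fasted about 18 h before and 4 h after dosing. IV dose of 1 mg/kg in 20% ethanol/saline; oral dose of 5 mg/kg by gavage in 0.5% methylcellulose. Plasma sampled 0–96 h and assayed by LC/MS/MS (LLOQ 1.00 ng/ml). Noncompartmental analysis.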

Data set [6] is described as follows: Terminal half life in beagle dog at 5 mg/kg, po. The class given is ADME, organism-based, Canis lupus familiaris. Set-up: dose 5 mg/kg, route oral. The settings on record: in vivo, read-out: beta t1/2 (converted). The gist of the method: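 Male beagles (n=3, 10.1-12.7 kg) in one-way crossover, one-week washout after IV leg; fasted ~15 h before and 4 h after dosing. Single gavage 5 mg/kg in 0.5% aqueous methylcellulose. Plasma sampled 0-96 h, parent measured by validated LC/MS/MS (1.00-1000 ng/ml). Noncompartmental analysis; Tmax taken from observed data.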

For data set [7], the system named is Serum. Put plainly: Metabolic stability in dog serum after 3 hrs by equilibrium dialysis. The class given is ADME, cell-free, Canis lupus familiaris. The procedure, abridged: (§2)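 Stability assessed in the serum samples from the equilibrium-dialysis setup: compound at final 12.8, 25.6 and 38.5 µM, dialysed against 134 mM phosphate buffer, pH 7.4, at 37°C with rotation at 20 rpm. Samples monitored for degradants over the 3-h incubation.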
A general note: Equilibrium dialysis compares concentrations on both sides of a semipermeable membrane.

Data set [8] can be described thus: Protein binding in dog serum after 3 hrs by equilibrium dialysis. The class given is ADME, cell-free, Canis lupus familiaris. The settings on record: read-out: PB (converted). The gist of the method: (§3)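 Equilibrium dialysis of serum spiked to final 12.8, 25.6 and 38.5 µM against 134 mM phosphate buffer, pH 7.4, through a 10,000 Da cutoff membrane. Cells rotated at 20 rpm, 37°C, 3 h. Percent unbound taken as buffer concentration divided by serum concentration.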

A short description of data set [9]: Drug metabolism in rat hepatocytes assessed as 7-hydroxycoumarin formation at 25 uM after 3 hrs by HPLC analysis. The class given is ADME, cell-based, Hepatocyte.
The nature of data set [10]: Oral bioavailability in chimpanzee at 1 mg/kg. Conditions: Pan troglodytes, in vivo.
Data set [11] is described as follows: Protein binding in rat serum after 3 hrs by equilibrium dialysis. The class given is ADME, cell-free. Conditions: read-out: PB (converted). The procedure, abridged:
as §3

Data set [12] in a line: AUC (infinity) in beagle dog at 5 mg/kg, po. The class given is ADME, organism-based, Canis lupus familiaris. Set-up: time infinity, dose 5 mg/kg, route oral. Conditions: plasma. The gist of the method: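 Male beagle dogs (n=3, 10.1-12.7 kg) in a one-way IV/PO crossover with one-week washout, fasted ~15 h pre-dose and 4 h post-dose. Dosing was 1 mg/kg IV bolus into the saphenous vein in DMA:propylene glycol:water (1:7:2), or 5 mg/kg gavage in 0.5% methylcellulose. Blood was sampled 0-96 h. Plasma was assayed by LC/MS/MS (LLOQ 1.00 ng/ml) with noncompartmental analysis; Cmax was observed directly.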

Data set [13] is described as follows: Cmax in chimpanzee at 1 mg/kg, po. Set-up: dose 1 mg/kg, route oral. Conditions: in vivo. In kind it is ADME, organism-based, Pan troglodytes. The procedure, abridged:
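Two fasted male chimpanzees (58, 72 kg) received 1 mg/kg orally as a suspension in 0.5% methylcellulose/orange drink with 1% Tween 80 (1:1). Blood was sampled 0-96 h post-dose. Plasma was assayed by validated LC/MS/MS (LLOQ 1.00 ng/ml). Noncompartmental analysis gave AUC(INF) by the mixed log-linear trapezoidal method, with Cmax observed directly; values are mean (min, max).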

Data set [14] in a line: Oral bioavailability in beagle dog at 5 mg/kg. In kind it is ADME, organism-based, Canis lupus familiaris. Conditions: in vivo. The gist of the method: (§4)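 Male beagle dogs (n=3), one-way IV/PO crossover with a one-week washout, fasted about 15 h before and 4 h after dosing. IV dose of 1 mg/kg as a saphenous bolus in N,N-dimethylacetamide:propylene glycol:water (1:7:2); PO dose of 5 mg/kg by gavage in 0.5% methylcellulose. Plasma sampled 0–96 h and assayed by LC/MS/MS (LLOQ 1.00 ng/ml). Noncompartmental analysis; CL = dose/AUC(INF) after IV; F from dose-normalized AUC ratio.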

Data set [15] has as its system Serum. The data set is described as follows: Metabolic stability in human serum after 3 hrs by equilibrium dialysis. The class given is ADME, cell-free. The procedure, abridged: as §2
Data set [16] in a line: Drug metabolism in cynomolgus monkey cryopreserved hepatocytes assessed as 7-hydroxycoumarin formation at 25 uM after 3 hrs by HPLC analysis. In kind it is ADME, cell-based, Macaca fascicularis, Hepatocyte.
For data set [17], the target named is T1, Corticotropin-releasing factor-binding protein (Homo sapiens, UniProt P24387).
T1 sequence (P24387 whole entry): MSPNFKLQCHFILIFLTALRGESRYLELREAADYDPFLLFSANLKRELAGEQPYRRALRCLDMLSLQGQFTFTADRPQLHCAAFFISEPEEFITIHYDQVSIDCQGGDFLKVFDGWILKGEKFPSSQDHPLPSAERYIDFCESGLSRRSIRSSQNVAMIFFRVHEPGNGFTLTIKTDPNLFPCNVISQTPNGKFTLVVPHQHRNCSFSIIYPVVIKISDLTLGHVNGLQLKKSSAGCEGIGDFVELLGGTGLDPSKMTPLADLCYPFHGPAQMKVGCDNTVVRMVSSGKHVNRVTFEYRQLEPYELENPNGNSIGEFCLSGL
The data set is described as follows: Binding affinity to CRF-binding protein (unknown origin).

In the next data set the test system is Canis familiaris. Put plainly: Terminal volume of distribution in beagle dog at 1 mg/kg, iv. The class given is ADME, organism-based, Canis lupus familiaris. Set-up: dose 1 mg/kg, route intravenous. The settings on record: in vivo. The procedure, abridged: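 Male beagles (n=3, 10.1-12.7 kg), fasted ~15 h pre- and 4 h post-dose, given a 1 mg/kg IV bolus via saphenous vein catheter in N,N-dimethylacetamide:propylene glycol:water (1:7:2). Plasma drawn 0-96 h and assayed by LC/MS/MS. Noncompartmental analysis; Vz = CLp (dose/AUC(INF)) divided by elimination rate constant.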

Data set [18] can be described thus: Drug metabolism in human cryopreserved hepatocytes assessed as 7-hydroxycoumarin formation at 25 uM after 3 hrs by HPLC analysis. In kind it is ADME, cell-based, Hepatocyte.
Data set [19] is described as follows: Plasma clearance in beagle dog at 1 mg/kg, iv. Further details: dose 1 mg/kg, route intravenous. The class given is ADME, organism-based, Canis lupus familiaris. The gist of the method: as §4
Data set [20] can be described thus: Drug metabolism in mouse hepatocytes assessed as 7-hydroxycoumarin formation at 25 uM after 3 hrs by HPLC analysis. In kind it is ADME, cell-based, Hepatocyte.
The test system of data set [21] is Serum. Put plainly: Metabolic stability in rat serum after 3 hrs by equilibrium dialysis. In kind it is ADME, cell-free. The gist of the method: as §2
Data set [22] in a line: Apparent permeability from apical to basolateral side in human Caco2 cells. The class given is ADME, cell-based. The settings on record: Caco-2. The gist of the method: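 Caco-2 cells (passage 50-60) were seeded at 60,000 cells/cm2 on polycarbonate Transwells and cultured 21-25 days. Transport buffer was HBSS with 2% DMA, pH 7.4. Compound was applied apically at 25 µM at 37°C. Only monolayers with TEER 400-500 Ω cm2 at start and end were used, with mannitol as an integrity probe. Papp = (dQ/dt)/(A×C0).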
In general terms: Caco-2 cells form a polarised layer with tight junctions and transporters.

As to `COc1ccc(-c2c(C)nn3c(N)nc(C)nc23)c(C)n1`, the Drug metabolism entry in data set [1] is “metabolite_detected”.

`COc1ccc(-c2c(C)nn3c(O)nc(C)nc23)c(C)n1`: in data set [2], the Drug metabolism result is recorded as “metabolite_detected”.

Regarding `CC[C@@H](C)Nc1nc(C)nc2c(-c3ccc(O)nc3C)c(C)nn12`, the Drug metabolism result in data set [3] was “metabolite_detected”.

Consider `CC[C@@H](C)Nc1nc(C)nc2c(-c3ccc(OC)nc3C)c(C)nn12` [PEXACERFONT], for which the Drug metabolism entry in [4], in data set [9], in data set [16], in data set [18] and in [20] was “metabolite_detected” each time. Besides, the half-life was 829 min in data set [5] and 2800 min in data set [6]. For the same compound, the Stability result in the data set on Serum [7], in the data set with Serum [15] and with Serum [21] was “Stable” each time. In addition, the figures for the fraction unbound at 3 h in [8] and in data set [11] were 0.048 and 0.064, respectively. The values for the bioavailability in data set [10] and in [14] were 58.5% and 58.8%, respectively. Further, in [12], the AUC(0-inf) was found to be 13 µM·h. The same compound gave a Cmax in data set [13] of 1070 nM. In data set [17], this compound returned an IC50 of more than 1000 nM. Also, the distribution volume (Vz) with Canis familiaris turned out to be 28.2 L/kg. In data set [19], this compound showed a clearance of 11.6 mL/min/kg. Further, in data set [22], the apical-to-basolateral permeability (Papp A→B) came to 17 ×10⁻⁶ cm/s.

Broadly, the bioavailability is dose-corrected exposure relative to a reference, in per cent. What is called AUC(0-inf) is total exposure, with the tail of the curve extrapolated. Broadly, the Cmax is the highest concentration seen after dosing. For orientation: IC50 means the concentration needed to halve the response being measured. Broadly, the Vz is the apparent volume that relates the amount in the body to the concentration in plasma or blood. The term clearance denotes the rate of elimination divided by the concentration. As a reminder, the Papp A→B is the apparent permeability from the apical to the basolateral side of a cell layer.
